ChEMBL document CHEMBL3046880, “Syntheses and herbicidal activities of novel triazolinone derivatives” (J Agric Food Chem, 2008)

How the values were obtained:
Brassica juncea [1] = experiment: Herbicidal activity against Brassica juncea assessed as growth inhibition at 150 g of active ingredient/ha administered using post-emergence treatment measured 15 days post treatment protocol under greenhouse conditions; assay type: functional
Procedure, shortened: (§1)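 Test agents were formulated as 100 g/L emulsified concentrates (DMF solvent, TW-80 emulsifier), diluted with water and sprayed postemergence on pot-grown weeds. Seeds were sown 1-3 cm deep in clay soil (pH 6.5, 1.6% organic matter, 37.3% clay, CEC […]) and grown at 15–30 °C in a greenhouse. Dicots were treated at the two-leaf stage. Untreated and DMF-treated plants served as controls. Activity was scored visually 15 days after treatment.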

Setaria viridis [2] = experiment: Herbicidal activity against Setaria viridis (green foxtail) assessed as growth inhibition at 150 g of active ingredient/ha administered using post-emergence treatment measured 15 days post treatment protocol under greenhouse conditions; assay type: functional; procedure, shortened: as §1
Gossypium hirsutum [3] = experiment: Phytotoxicity against Gossypium hirsutum (cotton) plant assessed as growth inhibition at 450 g of active ingredient/ha administered using post-emergence treatment measured 30 days post treatment protocol under greenhouse conditions; assay type: organism-based; settings: in vivo, other, 720 h
Procedure, shortened: (§2)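 Compounds were formulated as 100 g/L emulsified concentrates in DMF with TW-80 as emulsifier, then diluted with water to the required concentration. They were applied postemergence to pot-grown plants in a greenhouse. The soil was clay, pH 6.5, with 1.6% organic matter, 37.3% clay particles and CEC 12.1 mol/kg. Sulfentrazone served as the reference control.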

Gossypium hirsutum [4] = experiment: Phytotoxicity against Gossypium hirsutum (cotton) plant assessed as growth inhibition at 300 g of active ingredient/ha administered using post-emergence treatment measured 30 days post treatment protocol under greenhouse conditions; assay type: organism-based; settings: in vivo, other, 720 h; procedure, shortened: as §2
Gossypium hirsutum [5] = experiment: Phytotoxicity against Gossypium hirsutum (cotton) plant assessed as growth inhibition at 150 g of active ingredient/ha administered using post-emergence treatment measured 30 days post treatment protocol under greenhouse conditions; assay type: organism-based; settings: in vivo, other, 720 h; procedure, shortened: as §2
[6] = Phytotoxicity against Gossypium hirsutum (cotton) plant assessed as growth inhibition at 75 g of active ingredient/ha administered using post-emergence treatment measured 30 days post treatment protocol under greenhouse conditions; assay type: organism-based; settings: in vivo, read-out: GI; procedure, shortened: as §2
[7] = Phytotoxicity against Oryza sativa (rice) plant assessed as growth inhibition at 450 g of active ingredient/ha administered using post-emergence treatment measured 30 days post treatment protocol under greenhouse conditions; assay type: organism-based; settings: in vivo, read-out: GI; procedure, shortened: as §2
[8] = Phytotoxicity against Oryza sativa (rice) plant assessed as growth inhibition at 300 g of active ingredient/ha administered using post-emergence treatment measured 30 days post treatment protocol under greenhouse conditions; assay type: organism-based; settings: in vivo, read-out: GI; procedure, shortened: as §2
Brassica napus [9] = experiment: Phytotoxicity against Brassica napus (oilseed rape) assessed as growth inhibition at 150 g of active ingredient/ha administered using post-emergence treatment measured 30 days post treatment protocol under greenhouse conditions; assay type: organism-based; settings: in vivo, other, 720 h; procedure, shortened: as §2
[10] = Phytotoxicity against Brassica napus (oilseed rape) assessed as growth inhibition at 75 g of active ingredient/ha administered using post-emergence treatment measured 30 days post treatment protocol under greenhouse conditions; assay type: organism-based; settings: in vivo, read-out: GI; procedure, shortened: as §2
Zea mays = experiment: Phytotoxicity against Zea mays (maize) plant assessed as growth inhibition at 150 g of active ingredient/ha administered using post-emergence treatment measured 30 days post treatment protocol under greenhouse conditions; assay type: organism-based; settings: in vivo, other, 720 h; procedure, shortened: as §2
Glycine max = experiment: Phytotoxicity against Glycine max (soybean) plant assessed as growth inhibition at 300 g of active ingredient/ha administered using post-emergence treatment measured 30 days post treatment protocol under greenhouse conditions; assay type: organism-based; settings: in vivo, other, 720 h; procedure, shortened: as §2
[11] = Phytotoxicity against Oryza sativa (rice) plant assessed as growth inhibition at 150 g of active ingredient/ha administered using post-emergence treatment measured 30 days post treatment protocol under greenhouse conditions; assay type: organism-based; settings: in vivo, read-out: GI; procedure, shortened: as §2
[12] = Phytotoxicity against Oryza sativa (rice) plant assessed as growth inhibition at 75 g of active ingredient/ha administered using post-emergence treatment measured 30 days post treatment protocol under greenhouse conditions; assay type: organism-based; settings: in vivo, read-out: GI; procedure, shortened: as §2
Setaria viridis [13] = experiment: Herbicidal activity against Setaria viridis (green foxtail) assessed as growth inhibition at 75 g of active ingredient/ha administered using post-emergence treatment measured 15 days post treatment protocol under greenhouse conditions; assay type: functional; procedure, shortened: as §1
Brassica juncea [14] = experiment: Herbicidal activity against Brassica juncea assessed as growth inhibition at 37.5 g of active ingredient/ha administered using post-emergence treatment measured 15 days post treatment protocol under greenhouse conditions; assay type: functional; procedure, shortened: as §1
Senna tora [15] = experiment: Herbicidal activity against Senna tora assessed as growth inhibition at 150 g of active ingredient/ha administered using post-emergence treatment measured 15 days post treatment protocol under greenhouse conditions; assay type: functional; procedure, shortened: as §1
Senna tora [16] = experiment: Herbicidal activity against Senna tora assessed as growth inhibition at 37.5 g of active ingredient/ha administered using post-emergence treatment measured 15 days post treatment protocol under greenhouse conditions; assay type: functional; procedure, shortened: as §1
Chenopodium album = experiment: Herbicidal activity against Chenopodium album assessed as growth inhibition at 75 g of active ingredient/ha administered using post-emergence treatment measured 15 days post treatment protocol under greenhouse conditions; assay type: functional; procedure, shortened: as §1
Amaranthus retroflexus = experiment: Herbicidal activity against Amaranthus retroflexus assessed as growth inhibition at 150 g of active ingredient/ha administered using post-emergence treatment measured 15 days post treatment protocol under greenhouse conditions; assay type: functional; procedure, shortened: as §1
Digitaria sanguinalis = experiment: Herbicidal activity against Digitaria sanguinalis (hairy crabgrass) assessed as growth inhibition at 150 g of active ingredient/ha administered using post-emergence treatment measured 15 days post treatment protocol under greenhouse conditions; assay type: functional; procedure, shortened: as §1
Echinochloa crus-galli = experiment: Herbicidal activity against Echinochloa crus-galli (barnyard grass) assessed as growth inhibition at 37.5 g of active ingredient/ha administered using post-emergence treatment measured 15 days post treatment protocol under greenhouse conditions; assay type: functional; procedure, shortened: as §1
Portulaca oleracea [17] = experiment: Herbicidal activity against Portulaca oleracea assessed as growth inhibition at 150 g of active ingredient/ha administered using post-emergence treatment measured 15 days post treatment protocol under greenhouse conditions; assay type: functional; procedure, shortened: as §1
Portulaca oleracea [18] = experiment: Herbicidal activity against Portulaca oleracea assessed as growth inhibition at 75 g of active ingredient/ha administered using post-emergence treatment measured 15 days post treatment protocol under greenhouse conditions; assay type: functional; procedure, shortened: as §1
Portulaca oleracea [19] = experiment: Herbicidal activity against Portulaca oleracea assessed as growth inhibition at 37.5 g of active ingredient/ha administered using post-emergence treatment measured 15 days post treatment protocol under greenhouse conditions; assay type: functional; procedure, shortened: as §1
Cerastium arvense [20] = experiment: Herbicidal activity against Cerastium arvense assessed as growth inhibition at 75 g of active ingredient/ha administered using post-emergence treatment measured 15 days post treatment protocol under greenhouse conditions; assay type: functional; procedure, shortened: as §1
Cerastium arvense [21] = experiment: Herbicidal activity against Cerastium arvense assessed as growth inhibition at 37.5 g of active ingredient/ha administered using post-emergence treatment measured 15 days post treatment protocol under greenhouse conditions; assay type: functional; procedure, shortened: as §1
Eclipta prostrata = experiment: Herbicidal activity against Eclipta prostrata assessed as growth inhibition at 75 g of active ingredient/ha administered using post-emergence treatment measured 15 days post treatment protocol under greenhouse conditions; assay type: functional; procedure, shortened: as §1
Brassica juncea [22] = experiment: Herbicidal activity against Brassica juncea assessed as growth inhibition at 75 g of active ingredient/ha administered using post-emergence treatment measured 15 days post treatment protocol under greenhouse conditions; assay type: functional; procedure, shortened: as §1
Triticum aestivum = experiment: Phytotoxicity against Triticum aestivum (wheat) plant assessed as growth inhibition at 450 g of active ingredient/ha administered using post-emergence treatment measured 30 days post treatment protocol under greenhouse conditions; assay type: organism-based; settings: in vivo, other, 720 h; procedure, shortened: as §2
Brassica napus [23] = experiment: Phytotoxicity against Brassica napus (oilseed rape) assessed as growth inhibition at 300 g of active ingredient/ha administered using post-emergence treatment measured 30 days post treatment protocol under greenhouse conditions; assay type: organism-based; settings: in vivo, other, 720 h; procedure, shortened: as §2

With CCS(=O)(=O)Nc1cc(-n2nc(C)n(Cc3ccccc3/C(=N\OC)C(=O)OC)c2=O)c(F)cc1Cl the “growth inhibition (GI)” value (Brassica juncea [1]) was >80%, the “growth inhibition (GI)” value (Setaria viridis [2]) was 50% and the Activity (Gossypium hirsutum [3]) was “Toxic”. For the same compound, the Activity (Gossypium hirsutum [4]) was “Toxic”, the Activity (Gossypium hirsutum [5]) was “Toxic” and the inhibition at 720 h [6] was 60%. The inhibition at 720 h [7] was 10%, the inhibition at 720 h [8] was 0% and the Activity (Brassica napus [9]) was “Toxic”. The inhibition at 720 h [10] was 80%, the Activity (Zea mays) was “Toxic” and the Activity (Glycine max) was “Toxic”. For the same compound, the inhibition at 720 h [11] was 0%, the inhibition at 720 h [12] was 0% and the “growth inhibition (GI)” value (Setaria viridis [13]) was <50%. The “growth inhibition (GI)” value (Brassica juncea [14]) was >80%, the “growth inhibition (GI)” value (Senna tora [15]) was 100% and the “growth inhibition (GI)” value (Senna tora [16]) was 50%. The “growth inhibition (GI)” value (Chenopodium album) was >80%, the “growth inhibition (GI)” value (Amaranthus retroflexus) was 100% and the “growth inhibition (GI)” value (Digitaria sanguinalis) was 50%. The “growth inhibition (GI)” value (Echinochloa crus-galli) was <50%, the “growth inhibition (GI)” value (Portulaca oleracea [17]) was 100% and the “growth inhibition (GI)” value (Portulaca oleracea [18]) was 100%. The “growth inhibition (GI)” value (Portulaca oleracea [19]) was 100%, the “growth inhibition (GI)” value (Cerastium arvense [20]) was 100% and the “growth inhibition (GI)” value (Cerastium arvense [21]) was >80%. The “growth inhibition (GI)” value (Eclipta prostrata) was >80%, the “growth inhibition (GI)” value (Brassica juncea [22]) was >80% and the Activity (Triticum aestivum) was “Toxic”. For the same compound, the Activity (Brassica napus [23]) was “Toxic”.
